According to ChEMBL document CHEMBL1770122, “Synthesis, antibacterial and antimycobacterial activities of some new 4-aryl/heteroaryl-2,6-dimethyl-3,5-bis-N-(aryl)-carbamoyl-1,4-dihydropyridines” (2011):
≈ marks a conversion by molar mass, not a printed value. Calls of active or inactive are those of the source. No cut-off for these calls is given here.

Legend:
Bacillus subtilis [1] = test: Antimicrobial activity against Bacillus subtilis NCIM 2063/ATCC 6633 at 12.5 ug/mL after 24 hrs by disc diffusion method; type: functional; settings: for zone of inhibition at 12.5 µg/mL: NCIM 2063/ATCC 6633, 24 h, read-out: DIZ
Procedure, shortened: (§1)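 NCIM cultures were used. Test solutions in DMSO, diluted from a 1 mg mL-1 stock to 12.5, 25 or 50 µg mL-1, were loaded onto sterile 5 mm filter-paper discs and dried. Nutrient agar was spread with 100 µL of 24 h bacterial suspension (10^8 cells mL-1). Incubation was 37 ± 1 °C for 24 h, and inhibition-zone diameter was read. DMSO served as control, with tetracyclin and streptomycin (50 µg mL-1) discs as standards. Triplicate, averaged.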

Bacillus subtilis [2] = test: Antimicrobial activity against Bacillus subtilis NCIM 2063/ATCC 6633 at 25 ug/mL after 24 hrs by disc diffusion method; type: functional; settings: NCIM 2063/ATCC 6633, 24 h, read-out: DIZ; procedure, shortened: as §1
Bacillus subtilis [3] = test: Antimicrobial activity against Bacillus subtilis NCIM 2063/ATCC 6633 at 50 ug/mL after 24 hrs by disc diffusion method; type: functional; settings: NCIM 2063/ATCC 6633, 24 h, read-out: DIZ; procedure, shortened: as §1
Bacillus subtilis [4] = test: Antimicrobial activity against Bacillus subtilis NCIM 2063/ATCC 6633 at 1000 ug/mL after 24 hrs by disc diffusion method; type: functional, organism-based
Staphylococcus aureus [5] = test: Antimicrobial activity against Staphylococcus aureus NCIM 2079/ATCC 6538P at 12.5 ug/mL after 24 hrs by disc diffusion method; type: functional; settings: for zone of inhibition at 12.5 µg/mL: read-out: DIZ; procedure, shortened: as §1
Staphylococcus aureus [6] = test: Antimicrobial activity against Staphylococcus aureus NCIM 2079/ATCC 6538P at 25 ug/mL after 24 hrs by disc diffusion method; type: functional; settings: read-out: DIZ; procedure, shortened: as §1
Staphylococcus aureus [7] = test: Antimicrobial activity against Staphylococcus aureus NCIM 2079/ATCC 6538P at 50 ug/mL after 24 hrs by disc diffusion method; type: functional; settings: read-out: DIZ; procedure, shortened: as §1
Staphylococcus aureus [8] = test: Antimicrobial activity against Staphylococcus aureus NCIM 2079/ATCC 6538P at 1000 ug/mL after 24 hrs by disc diffusion method; type: functional, organism-based
Staphylococcus aureus [9] = test: Antimicrobial activity against methicillin-resistant Staphylococcus aureus at 12.5 ug/mL after 24 hrs by disc diffusion method; type: functional, organism-based
Staphylococcus aureus [10] = test: Antimicrobial activity against methicillin-resistant Staphylococcus aureus at 25 ug/mL after 24 hrs by disc diffusion method; type: functional, organism-based
Staphylococcus aureus [11] = test: Antimicrobial activity against methicillin-resistant Staphylococcus aureus at 50 ug/mL after 24 hrs by disc diffusion method; type: functional, organism-based
Staphylococcus aureus [12] = test: Antimicrobial activity against methicillin-resistant Staphylococcus aureus at 1000 ug/mL after 24 hrs by disc diffusion method; type: functional; settings: for zone of inhibition at 1000 µg/mL: read-out: DIZ
Procedure, shortened: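 Disc diffusion on nutrient agar. Compound at 1 mg mL-1 (1000 µg mL-1) in DMSO was loaded onto 5 mm sterile filter-paper discs and dried. Plates were spread with 100 µL of a 24 h culture at 10^8 cells mL-1. Incubated at 37 ± 1 °C for 24 h; inhibition zone diameters recorded. DMSO control disc. Triplicate, averaged.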

Escherichia coli [13] = test: Antimicrobial activity against Escherichia coli NCIM 2068/ATCC 11105 at 12.5 ug/mL after 24 hrs by disc diffusion method; type: functional; settings: NCIM 2068/ATCC 11105, 24 h, read-out: DIZ; procedure, shortened: as §1
Escherichia coli [14] = test: Antimicrobial activity against Escherichia coli NCIM 2068/ATCC 11105 at 25 ug/mL after 24 hrs by disc diffusion method; type: functional; settings: NCIM 2068/ATCC 11105, 24 h, read-out: DIZ; procedure, shortened: as §1
Escherichia coli [15] = test: Antimicrobial activity against Escherichia coli NCIM 2068/ATCC 11105 at 50 ug/mL after 24 hrs by disc diffusion method; type: functional; settings: NCIM 2068/ATCC 11105, 24 h, read-out: DIZ; procedure, shortened: as §1
Escherichia coli [16] = test: Antimicrobial activity against Escherichia coli NCIM 2068/ATCC 11105 at 1000 ug/mL after 24 hrs by disc diffusion method; type: functional, organism-based
Proteus vulgaris [17] = test: Antimicrobial activity against Proteus vulgaris NCIM 2027/ATCC 13315 at 12.5 ug/mL after 24 hrs by disc diffusion method; type: functional; settings: NCIM 2027/ATCC 13315, 24 h, read-out: DIZ; procedure, shortened: as §1
Proteus vulgaris [18] = test: Antimicrobial activity against Proteus vulgaris NCIM 2027/ATCC 13315 at 25 ug/mL after 24 hrs by disc diffusion method; type: functional; settings: NCIM 2027/ATCC 13315, 24 h, read-out: DIZ; procedure, shortened: as §1
Proteus vulgaris [19] = test: Antimicrobial activity against Proteus vulgaris NCIM 2027/ATCC 13315 at 50 ug/mL after 24 hrs by disc diffusion method; type: functional; settings: NCIM 2027/ATCC 13315, 24 h, read-out: DIZ; procedure, shortened: as §1
Proteus vulgaris [20] = test: Antimicrobial activity against Proteus vulgaris NCIM 2027/ATCC 13315 at 1000 ug/mL after 24 hrs by disc diffusion method; type: functional, organism-based
[21] = system: Mycobacterium tuberculosis; test: Antimycobacterial activity against multidrug-susceptible Mycobacterium tuberculosis H37Rv ATCC 27294 after 4 weeks; type: functional; settings: H37Rv ATCC 27294, 672 h
Procedure, shortened: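 Lowenstein-Jensen proportion method. Drug at 6.25, 12.5, 25, 50 and 100 µg mL-1 in LJ medium slants, set overnight. Inoculated with 4 mg mL-1 suspension by 3 mm loop, 37 °C, 4 weeks. MIC is the lowest concentration fully inhibiting growth, by CFU versus medium, inoculated and DMSO controls. Three independent determinations.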

SMILES | zone of inhibition at 25 µg/mL (Bacillus subtilis [2]) [mm] | zone of inhibition at 50 µg/mL (Bacillus subtilis [3]) [mm] | diameter of the inhibition zone (DIZ) (Bacillus subtilis [4]) | zone of inhibition at 25 µg/mL (Staphylococcus aureus [6]) [mm] | zone of inhibition at 50 µg/mL (Staphylococcus aureus [7]) [mm] | diameter of the inhibition zone (DIZ) (Staphylococcus aureus [8]) | diameter of the inhibition zone (DIZ) (Staphylococcus aureus [9]) | diameter of the inhibition zone (DIZ) (Staphylococcus aureus [10]) | diameter of the inhibition zone (DIZ) (Staphylococcus aureus [11]) | zone of inhibition at 1000 µg/mL (Staphylococcus aureus [12]) [mm] | zone of inhibition at 12.5 µg/mL (Escherichia coli [13]) [mm] | zone of inhibition at 25 µg/mL (Escherichia coli [14]) [mm] | zone of inhibition at 50 µg/mL (Escherichia coli [15]) [mm] | diameter of the inhibition zone (DIZ) (Escherichia coli [16]) | zone of inhibition at 12.5 µg/mL (Proteus vulgaris [17]) [mm] | zone of inhibition at 25 µg/mL (Proteus vulgaris [18]) [mm] | zone of inhibition at 50 µg/mL (Proteus vulgaris [19]) [mm] | diameter of the inhibition zone (DIZ) (Proteus vulgaris [20]) | MIC [21] [µg/mL] | zone of inhibition at 12.5 µg/mL (Bacillus subtilis [1]) [mm] | also measured
CC1=C(C(=O)Nc2ccccc2C)C(c2ccccn2)C(C(=O)Nc2ccccc2C)=C(C)N1 | 8 | 10 | inactive | 12 | 15 | inactive | inactive | inactive | inactive | 8 | 14 | 17 | 19 | inactive | 10 | 12 | 16 | inactive | 25 (≈ 55.2 µM) | – | diameter of the inhibition zone (DIZ) (Bacillus subtilis [1]): inactive; diameter of the inhibition zone (DIZ) (Staphylococcus aureus [5]): inactive
CC1=C(C(=O)Nc2ccc(C)cc2)C(c2ccccn2)C(C(=O)Nc2ccc(C)cc2)=C(C)N1 | 10 | 12 | inactive | 10 | 12 | inactive | inactive | inactive | inactive | – | 8 | 10 | 14 | inactive | 9 | 12 | 16 | inactive | > 25 | 9 | zone of inhibition at 12.5 µg/mL (Staphylococcus aureus [5]): 8 mm; diameter of the inhibition zone (DIZ) (Staphylococcus aureus [12]): inactive
CN(C)[C@@H]1C(O)=C(C(N)=O)C(=O)[C@@]2(O)C(O)=C3C(=O)c4c(O)cccc4[C@@](C)(O)[C@H]3C[C@@H]12 [TETRACYCLINE] | – | 20 | inactive | – | 22 | inactive | – | – | inactive | 15 | – | – | 25 | inactive | – | – | 21 | inactive | – | – | –
NC(=O)c1cnccn1 [PYRAZINAMIDE] | – | – | – | – | – | – | – | – | – | – | – | – | – | – | – | – | – | – | 32 (≈ 260 µM) | – | –
CCc1ccc(C2C(C(=O)Nc3ccccc3)=C(C)NC(C)=C2C(=O)Nc2ccccc2)cc1 | 13 | 21 | inactive | 11 | 16 | inactive | inactive | inactive | inactive | – | 10 | 13 | 15 | inactive | 9 | 14 | 16 | inactive | > 25 | 11 | zone of inhibition at 12.5 µg/mL (Staphylococcus aureus [5]): 8 mm; diameter of the inhibition zone (DIZ) (Staphylococcus aureus [12]): inactive
CN[C@@H]1[C@H](O[C@H]2[C@H](O[C@H]3[C@H](O)[C@@H](O)[C@H](N=C(N)N)[C@@H](O)[C@@H]3N=C(N)N)O[C@@H](C)[C@]2(O)C=O)O[C@@H](CO)[C@H](O)[C@H]1O [STREPTOMYCIN] | – | 22 | inactive | – | 21 | inactive | – | – | inactive | 18 | – | – | 23 | inactive | – | – | 26 | inactive | – | – | –
CC1=C(C(=O)Nc2ccc(C)cc2)C(c2ccc[nH]2)C(C(=O)Nc2ccc(C)cc2)=C(C)N1 | 11 | 13 | inactive | 11 | 12 | inactive | inactive | inactive | inactive | 10 | 14 | 19 | 22 | inactive | 10 | 14 | 18 | inactive | 12.5 (≈ 28.4 µM) | 7 | zone of inhibition at 12.5 µg/mL (Staphylococcus aureus [5]): 9 mm
CC1=C(C(=O)Nc2ccccc2)C(c2ccco2)C(C(=O)Nc2ccccc2)=C(C)N1 | 14 | 16 | inactive | 12 | 14 | inactive | inactive | inactive | inactive | 10 | 12 | 15 | 18 | inactive | 8 | 13 | 17 | inactive | > 25 | 10 | zone of inhibition at 12.5 µg/mL (Staphylococcus aureus [5]): 8 mm
